Results taken from paper PMC3023924 (Bioorganic & medicinal chemistry, 2010).
Structures can show the parent of a compound that is named as a salt.

What was measured:
[1] = target: T1, human dopamine transporter (hDAT) (Homo sapiens, UniProt Q01959); assay: [3H]-WIN-35,428 binding inhibition at hDAT N2A neuroblastoma cells; settings: from Ki values
[2] = target: T1, human dopamine transporter (hDAT); assay: [3H]-dopamine uptake inhibition at hDAT N2A neuroblastoma cells; format: cell-based; settings: Table 1
[3] = system: DAT; settings: cited from earlier work; for IC50: read-out: DAT IC50 for inhibition of [3H]-WIN-35,428 binding
[4] = Storage stability of radioligand by HPLC; format: physicochemical; settings: 20 weeks at −20 °C in the dark
Procedure, shortened: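 The radioiodinated test compound was made by Chloramine-T iododestannylation and purified by reversed-phase HPLC (C-18, 8 × 100 mm, 6 μm; 3 mL/min; MeOH 35%/CH₃CN 35%/aqueous 30% with Et₃N 2.1% v/v and HOAc 2.8% v/v; radioactivity plus UV 254 nm detection). It was then trapped on a C-18 cartridge and eluted with MeOH. The storage period spanned more than two ¹²⁵I half-lives.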

[5] = target: 6Xhis-hDAT (Homo sapiens, UniProt Q01959); assay: DAT photoaffinity labeling with [125I]-; format: binding; settings: HEK hDAT cells; 30 nM, UV 254 nm, immunoprecipitation (not shown)
Sequence of 6Xhis-hDAT (Q01959 whole entry): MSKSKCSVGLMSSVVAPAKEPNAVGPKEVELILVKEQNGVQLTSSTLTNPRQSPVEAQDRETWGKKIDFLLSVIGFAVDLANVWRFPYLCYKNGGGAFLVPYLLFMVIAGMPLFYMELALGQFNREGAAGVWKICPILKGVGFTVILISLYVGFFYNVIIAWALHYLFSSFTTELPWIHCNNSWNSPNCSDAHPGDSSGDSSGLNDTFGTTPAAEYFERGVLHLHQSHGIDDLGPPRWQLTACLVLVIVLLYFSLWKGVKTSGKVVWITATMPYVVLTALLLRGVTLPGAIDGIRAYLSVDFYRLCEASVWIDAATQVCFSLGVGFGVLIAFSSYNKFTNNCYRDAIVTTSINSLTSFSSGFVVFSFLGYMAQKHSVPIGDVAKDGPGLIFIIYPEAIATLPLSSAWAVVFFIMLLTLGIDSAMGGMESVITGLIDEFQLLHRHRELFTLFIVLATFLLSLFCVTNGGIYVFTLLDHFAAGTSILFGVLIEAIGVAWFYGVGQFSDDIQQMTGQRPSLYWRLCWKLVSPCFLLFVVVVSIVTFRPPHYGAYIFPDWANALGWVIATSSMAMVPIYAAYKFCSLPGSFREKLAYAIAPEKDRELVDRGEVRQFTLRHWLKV

[6] = system: adult attention-deficit hyperactivity disorder (ADHD); settings: immediate-release and long-acting preparations; cited from earlier work
[7] = target: rat striatal DAT (Rattus norvegicus, UniProt P23977); assay: DAT photoaffinity labeling with [125I]-; format: binding; settings: 30 nM [125I]-(±)-3a; 10 μM or 100 μM competitor; band density vs. control
Sequence of rat striatal DAT (P23977 whole entry): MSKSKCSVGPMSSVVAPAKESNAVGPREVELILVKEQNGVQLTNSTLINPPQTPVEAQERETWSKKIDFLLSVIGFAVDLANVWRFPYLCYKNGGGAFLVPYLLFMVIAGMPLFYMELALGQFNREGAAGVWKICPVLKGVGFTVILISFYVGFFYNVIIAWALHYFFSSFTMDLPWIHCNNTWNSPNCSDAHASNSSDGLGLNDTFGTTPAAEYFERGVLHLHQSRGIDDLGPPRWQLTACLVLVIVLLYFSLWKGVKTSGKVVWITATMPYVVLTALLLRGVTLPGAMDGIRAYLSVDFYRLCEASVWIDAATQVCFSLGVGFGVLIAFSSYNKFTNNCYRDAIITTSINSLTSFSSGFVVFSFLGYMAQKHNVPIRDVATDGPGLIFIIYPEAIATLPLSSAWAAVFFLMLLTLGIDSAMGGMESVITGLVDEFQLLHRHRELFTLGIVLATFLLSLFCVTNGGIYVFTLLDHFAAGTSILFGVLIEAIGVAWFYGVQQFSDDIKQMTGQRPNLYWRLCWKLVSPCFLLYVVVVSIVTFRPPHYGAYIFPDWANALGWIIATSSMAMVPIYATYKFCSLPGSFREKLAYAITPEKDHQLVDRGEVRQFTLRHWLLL

[8] = system: rDAT; settings: pattern previously seen; cited from earlier work

T1 sequence (Q01959 whole entry): as the sequence (Q01959 whole entry) above

SMILES: COC(=O)[C@H](c1ccc(I)cc1)[C@H]1CCCCN1 (racemic) [(±)-1b, (±)-threo-4-Iodomethylphenidate Hydrochloride]
- improvement in DAT affinity versus methylphenidate [1]: approximately two-fold
- comparison of binding and uptake inhibition values [2]: essentially the same value for binding and uptake inhibition
- higher DAT affinity versus methylphenidate ([3]; previous pharmacological results): ~ 6 fold
- IC50 [3]: 14 ± 0.1 nM

SMILES: COC(=O)[C@H](c1cccc(I)c1)[C@H]1CCCCN1 (racemic) [(±)-1f, (±)-threo-3-Iodomethylphenidate Hydrochloride]
- improvement in DAT affinity versus methylphenidate [1]: ~ 5.5 fold

SMILES: COC(=O)C(c1ccc([125I])cc1)[C@H]1CCCCN1Cc1ccc(N=[N+]=[N-])cc1 (mixture of isomers) [[^125I]-(±)-3a, [^125I]-(±)-threo-N-(p-Azido-benzyl)-4-iodomethylphenidate]
- radiochemical purity after storage [4]: about 80%
- irreversible incorporation into DAT (labeled protein of ~80 kDa) [5]: demonstrating the incorporation of [^125I]-(±)-3a into the DAT

SMILES: Fc1ccc(C(OCCN2CCN(CCCc3ccccc3)CC2)c2ccc(F)cc2)cc1 [GBR-12,909]
- comparison of binding and uptake inhibition values [8]: essentially the same value for binding and uptake inhibition

SMILES: CN1[C@@H]2CC[C@H]1C[C@@H](OC(c1ccccc1)c1ccccc1)C2 [benztropine]
- comparison of binding and uptake inhibition values [8]: essentially the same value for binding and uptake inhibition

SMILES: COC(=O)[C@H]1[C@@H](c2ccc(F)cc2)C[C@@H]2CC[C@H]1N2C [β-CFT, (−)-2-β-carbomethoxy-3-β-(4-fluorophenyl)tropane]
- block of [125I]-(±)-3a incorporation into DAT [7]: 75–90%
